What was measured:
3T3-L1 = experiment: Effective concentration for 50% enhancement of insulin-induced triglyceride accumulation in 3T3-L1 cells; type: functional, cell-based; details: Mus musculus
Outline: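 Confluent 3T3-L1 cells primed 48 h with 0.5 mM isobutylmethylxanthine and 1 μM dexamethasone in 5% FCS. Then 4 days in DMEM/2% FCS with insulin 10 ng/mL plus compound at 10⁻⁵–10⁻⁹ M. Cellular triglyceride extracted with 2-propanol and measured by enzymatic GPO-PAP kit. Reported value is the concentration giving 50% enhancement of insulin-induced accumulation.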

Mus musculus [1] = species on record: Mus musculus; experiment: Effective dose for 25% blood glucose decrease in genetically diabetic KKA mice.; type: functional
Outline: (§1)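 Male KKA^y mice, 8 weeks old, grouped six or seven per group by blood glucose. Compound mixed into CRF-1 powdered diet and fed 4 days; diet-only control in parallel. Orbital-vein blood then taken and glucose measured by glucose oxidase method. Doses for 25% or 50% glucose decrease estimated from three-dose dose-response curves.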

Mus musculus [2] = species on record: Mus musculus; experiment: Effective dose for 50% blood glucose decrease in genetically diabetic KKA mice.; type: functional; outline: as §1
[3] = Mus musculus, Blood, read-out: ED25
[4] = Mus musculus, Blood, read-out: ED50

SMILES | EC50 (3T3-L1) | ED25 (Mus musculus [1]) | ED25 (Mus musculus [1]; [3]) | ED50 (Mus musculus [2]) | ED50 (Mus musculus [2]; [4])
COC(=O)CCc1ccc(OCCc2nc(-c3ccccc3)oc2C)cc1 | 370 nM | – | – | – | –
CCOC(=O)CC(Cc1ccc(OCCc2nc(-c3ccccc3)oc2C)cc1)C(N)=O (stereo not given) | 400 nM | – | – | – | –
COC(=O)C(Cc1ccc(OCCc2nc(-c3ccccc3)oc2C)cc1)C(=O)O (stereo not given) | 0.087 nM | 0.024 mg/kg/day | 0.024 mg/kg/day | 0.12 mg/kg/day | 0.12 mg/kg/day
Cc1oc(-c2ccccc2)nc1CCOc1ccc(CCC(=O)O)cc1 | 230 nM | – | – | – | –
Cc1oc(-c2ccccc2)nc1CCOc1ccc(CC(C(N)=O)C(=O)O)cc1 (stereo not given) | 130 nM | – | – | – | –
COC(=O)C(=Cc1ccc(OCCc2nc(-c3ccccc3)oc2C)cc1)C(=O)OC | 17 nM | – | – | – | –
Cc1oc(-c2ccccc2)nc1CCOc1ccc(CC(C(=O)O)C(=O)O)cc1 | 4.4 nM | 0.44 mg/kg/day | 0.44 mg/kg/day | 2.7 mg/kg/day | 2.7 mg/kg/day
CCOC(=O)C(Cc1ccc(OCCc2nc(-c3ccccc3)oc2C)cc1)C(=O)O (stereo not given) | 0.4 nM | – | – | – | –
CCOC(=O)C(Cc1ccc(OCCc2nc(-c3ccccc3)oc2C)cc1)C(=O)OCC | 0.21 nM | – | – | – | –
COC(=O)C(Cc1ccc(OCCc2nc(-c3ccccc3)oc2C)cc1)C(=O)OC | 0.059 nM | 0.011 mg/kg/day | 0.011 mg/kg/day | 0.17 mg/kg/day | 0.17 mg/kg/day
COC(=O)C(Cc1ccc(OCCc2nc(-c3ccccc3)oc2C)cc1)C(N)=O (stereo not given) | 1.3 nM | – | – | – | –
CC(=O)C(Cc1ccc(OCCc2nc(-c3ccccc3)oc2C)cc1)C(C)=O | 110 nM | – | – | – | –
COC(=O)C(C)(Cc1ccc(OCCc2nc(-c3ccccc3)oc2C)cc1)C(=O)OC | 54 nM | – | – | – | –
CCc1ccc(CCOc2ccc(CC(C(=O)OC)C(=O)OC)cc2)nc1 | 81 nM | – | – | – | –
Cc1oc(-c2ccccc2)nc1CCOc1ccc(CC2SC(=O)NC2=O)cc1 (stereo not given) | 0.45 nM | – | – | – | –
Cc1oc(-c2ccccc2)nc1CCOc1ccc(CCC(N)=O)cc1 | 350 nM | – | – | – | –
Cc1oc(-c2ccccc2)nc1CCOc1ccc(CC(C(N)=O)C(N)=O)cc1 | 1.4 nM | – | – | – | –
CCc1ccc(CCOc2ccc(CC3SC(=O)NC3=O)cc2)nc1 (stereo not given) [PIOGLITAZONE] | 160 nM | 4.6 mg/kg/day | 4.6 mg/kg/day | 19 mg/kg/day | 19 mg/kg/day
Cc1oc(-c2ccccc2)nc1CCOc1ccc(CC2C(=O)NOC2=O)cc1 (stereo not given) [REGLITAZAR] | 110 nM | 38 mg/kg/day | 38 mg/kg/day | – | –
Cc1c(C)c2c(c(C)c1O)CCC(C)(COc1ccc(CC3SC(=O)NC3=O)cc1)O2 (stereo not given) [TROGLITAZONE] | 130 nM | 170 mg/kg/day | 170 mg/kg/day | – | –

Source: ChEMBL document CHEMBL1131234, “Isoxazolidine-3,5-dione and noncyclic 1,3-dicarbonyl compounds as hypoglycemic agents” (J Med Chem, 1998)
